Measured values from PMC3180826 (ACS chemical neuroscience, 2010).
Positions count from the first letter of the chain named.

Assays:
M1 = target: T1, M1 (Rattus norvegicus, UniProt P08482); test: [3H]-NMS competition binding, M1 CHO membranes; settings: concentrations well above those required to fully activate M1
T1 sequence (P08482 1-460): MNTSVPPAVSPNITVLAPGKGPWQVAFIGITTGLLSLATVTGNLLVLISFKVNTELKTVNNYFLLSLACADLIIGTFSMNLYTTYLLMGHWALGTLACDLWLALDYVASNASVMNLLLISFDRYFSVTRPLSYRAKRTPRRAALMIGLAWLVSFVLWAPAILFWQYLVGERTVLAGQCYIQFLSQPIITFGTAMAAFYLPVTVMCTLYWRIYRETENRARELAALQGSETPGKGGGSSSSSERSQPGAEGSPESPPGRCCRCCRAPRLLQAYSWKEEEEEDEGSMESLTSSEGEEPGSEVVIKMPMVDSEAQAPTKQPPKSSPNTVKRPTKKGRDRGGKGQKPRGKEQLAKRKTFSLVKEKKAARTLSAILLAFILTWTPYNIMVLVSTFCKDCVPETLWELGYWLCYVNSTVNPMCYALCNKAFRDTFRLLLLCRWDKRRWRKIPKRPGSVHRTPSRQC

M4 = target: T2, M4 (Rattus norvegicus, UniProt P08485); test: [3H]-NMS competition binding, M4 CHO membranes; settings: concentrations well above those required to fully activate M1
T2 sequence (P08485 1-478): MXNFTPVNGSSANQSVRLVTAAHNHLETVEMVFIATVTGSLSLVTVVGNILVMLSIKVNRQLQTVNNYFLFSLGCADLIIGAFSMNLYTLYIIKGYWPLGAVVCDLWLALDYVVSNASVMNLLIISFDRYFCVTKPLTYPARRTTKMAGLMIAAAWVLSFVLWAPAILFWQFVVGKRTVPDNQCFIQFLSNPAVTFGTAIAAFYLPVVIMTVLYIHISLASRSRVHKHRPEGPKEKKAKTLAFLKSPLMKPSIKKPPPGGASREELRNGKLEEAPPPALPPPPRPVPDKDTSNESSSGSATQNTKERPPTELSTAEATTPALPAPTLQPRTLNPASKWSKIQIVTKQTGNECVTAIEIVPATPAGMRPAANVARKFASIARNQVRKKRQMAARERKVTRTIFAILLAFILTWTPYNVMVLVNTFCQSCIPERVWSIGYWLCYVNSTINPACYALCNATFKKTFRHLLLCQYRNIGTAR

M5 = target: T3, M5 (Homo sapiens, UniProt P08912); test: [3H]-NMS competition binding, M5 CHO membranes; settings: concentrations well above those required to fully activate M1
T3 sequence (P08912 1-532): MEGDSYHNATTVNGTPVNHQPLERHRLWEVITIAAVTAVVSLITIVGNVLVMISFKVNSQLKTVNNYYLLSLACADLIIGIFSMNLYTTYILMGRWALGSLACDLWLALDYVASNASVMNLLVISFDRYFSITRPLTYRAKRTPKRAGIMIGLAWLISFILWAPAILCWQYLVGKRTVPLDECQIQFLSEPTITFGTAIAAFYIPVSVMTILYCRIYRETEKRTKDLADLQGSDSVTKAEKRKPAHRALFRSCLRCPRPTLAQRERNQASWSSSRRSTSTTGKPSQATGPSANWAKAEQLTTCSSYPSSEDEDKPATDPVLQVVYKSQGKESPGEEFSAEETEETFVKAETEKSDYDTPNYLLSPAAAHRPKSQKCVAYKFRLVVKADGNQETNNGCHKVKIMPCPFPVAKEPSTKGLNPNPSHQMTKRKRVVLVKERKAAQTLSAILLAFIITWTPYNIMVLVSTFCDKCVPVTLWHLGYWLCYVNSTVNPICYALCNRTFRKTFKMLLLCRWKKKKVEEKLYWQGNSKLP

rM1 E397V = target: T4, rM1 E397V (Rattus norvegicus, UniProt P08482, E397V); test: Calcium mobilization, rM1 E397V mutant CHO-K1 cells; type: cell-based; settings: compared with wt rM1
T4 sequence (P08482 1-460 E397V): T1 sequence (P08482 1-460) with E397V
How it was run: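 CHO-K1 cells were transiently transfected overnight at 37 °C with 10 μg of mutant rat M1 cDNA in pcDNA3.1+ using Fugene 6, then plated for the calcium assay. They were loaded with 2 μM Fluo-4 AM for 1 h at 37 °C in HEPES/probenecid-buffered HBSS, pH 7.4. Test compound dose–response series were added at 19 s. Calcium mobilization was measured as fluorescence increase over basal.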

rM1 EE397/401DD = target: T5, rM1 EE397/401DD (Rattus norvegicus, UniProt P08482, E397D/E401D); test: Calcium mobilization, rM1 EE397/401DD double mutant CHO-K1 cells; type: cell-based; settings: compared with wt rM1 and triple mutant
T5 sequence (P08482 1-460 E397D/E401D): T1 sequence (P08482 1-460) with E397D, E401D

[1] = Plasma-brain exposure profile PK study; type: in vivo; settings: rat
How it was run: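 Test compound was dissolved in sterile water at 5 mg/mL and dosed at 10 mg/kg ip in male Sprague–Dawley rats (225–250 g). Plasma and brain were collected at 0.5, 1, 2, 4 and 8 h, with three rats per time point. Brains were homogenized 1:3 in PBS, and samples were extracted by acetonitrile/0.1% formic acid precipitation with internal standard. Quantification was by LC-MS/MS SRM (10–2000 ng/mL calibration), with noncompartmental analysis.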

CCOC(=O)N1CCC(NCCNC(=O)c2ccccc2)CC1 [VU0184670, ethyl 4-(2-benzamidoethylamino)piperidine-1-carboxylate]
reduction of [3H]-NMS binding to M1 (M1): did not reduce
reduction of [3H]-NMS binding to M4 (M4): did not reduce
reduction of [3H]-NMS binding to M5 (M5): did not reduce
functional activity at E397V mutant (rM1 E397V): mild reduction in potency and efficacy
functional potency and efficacy at EE397/401DD double mutant (rM1 EE397/401DD): decrease the potency and efficacy further toward the levels observed with the triple mutant
brain level ([1]; 10 mg/kg i.p., brain): 14490.12 ± 2663.82 ng/mL
plasma level ([1]; 10 mg/kg i.p., plasma): 311.86 ± 20.77 ng/mL
central penetrance ([1]; i.p. administration): centrally-penetrant
